According to ChEMBL document CHEMBL1157410, “7-aryl 1,5-dihydro-benzo[e][1,4]oxazepin-2-ones and analogs as non-steroidal progesterone receptor antagonists” (Bioorg Med Chem, 2008):

Key:
Progesterone receptor [1] = target: T1, Progesterone receptor (Homo sapiens, UniProt P06401); test: Inhibition of progesterone receptor mediated progesterone-induced alkaline phosphatase activity in human T47D cells; assay type: cell-based
T1 sequence (P06401 whole entry): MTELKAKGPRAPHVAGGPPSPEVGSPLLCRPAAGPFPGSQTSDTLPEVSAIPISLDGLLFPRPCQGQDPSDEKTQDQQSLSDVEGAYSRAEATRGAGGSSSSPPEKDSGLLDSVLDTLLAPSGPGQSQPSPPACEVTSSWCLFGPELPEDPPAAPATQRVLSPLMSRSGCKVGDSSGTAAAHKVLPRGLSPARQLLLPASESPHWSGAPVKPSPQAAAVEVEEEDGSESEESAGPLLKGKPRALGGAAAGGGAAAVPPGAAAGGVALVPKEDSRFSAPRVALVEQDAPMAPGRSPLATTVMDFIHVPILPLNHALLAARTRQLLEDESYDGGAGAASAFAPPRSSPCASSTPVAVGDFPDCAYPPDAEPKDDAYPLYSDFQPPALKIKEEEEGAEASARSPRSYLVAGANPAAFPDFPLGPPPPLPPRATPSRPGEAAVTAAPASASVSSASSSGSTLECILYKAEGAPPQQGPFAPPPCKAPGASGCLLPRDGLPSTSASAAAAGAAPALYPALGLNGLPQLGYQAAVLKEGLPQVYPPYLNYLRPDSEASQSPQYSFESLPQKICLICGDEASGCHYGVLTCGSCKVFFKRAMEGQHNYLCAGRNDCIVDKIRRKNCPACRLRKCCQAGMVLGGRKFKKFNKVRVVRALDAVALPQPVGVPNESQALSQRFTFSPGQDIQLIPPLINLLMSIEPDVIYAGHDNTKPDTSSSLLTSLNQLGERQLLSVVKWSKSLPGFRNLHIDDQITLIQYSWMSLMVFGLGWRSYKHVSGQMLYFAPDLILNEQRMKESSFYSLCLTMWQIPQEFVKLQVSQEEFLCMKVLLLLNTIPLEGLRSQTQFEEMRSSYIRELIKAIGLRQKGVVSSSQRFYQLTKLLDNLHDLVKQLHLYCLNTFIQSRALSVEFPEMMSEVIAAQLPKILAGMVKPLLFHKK

Progesterone receptor [2] = target: T1, Progesterone receptor; test: Agonist activity at progesterone receptor assessed as alkaline phosphatase activity in human T47D cells
[3] = target: T2, Mineralocorticoid receptor (Homo sapiens) (UniProt P08235); test: Antagonist activity at cloned mineralocorticoid receptor-ligand binding domain expressed in african green monkey COS7 cells by GAL4 luciferase reporter assay; assay type: cell-based; conditions: COS-7; concentration not given here
T2 sequence (whole entry): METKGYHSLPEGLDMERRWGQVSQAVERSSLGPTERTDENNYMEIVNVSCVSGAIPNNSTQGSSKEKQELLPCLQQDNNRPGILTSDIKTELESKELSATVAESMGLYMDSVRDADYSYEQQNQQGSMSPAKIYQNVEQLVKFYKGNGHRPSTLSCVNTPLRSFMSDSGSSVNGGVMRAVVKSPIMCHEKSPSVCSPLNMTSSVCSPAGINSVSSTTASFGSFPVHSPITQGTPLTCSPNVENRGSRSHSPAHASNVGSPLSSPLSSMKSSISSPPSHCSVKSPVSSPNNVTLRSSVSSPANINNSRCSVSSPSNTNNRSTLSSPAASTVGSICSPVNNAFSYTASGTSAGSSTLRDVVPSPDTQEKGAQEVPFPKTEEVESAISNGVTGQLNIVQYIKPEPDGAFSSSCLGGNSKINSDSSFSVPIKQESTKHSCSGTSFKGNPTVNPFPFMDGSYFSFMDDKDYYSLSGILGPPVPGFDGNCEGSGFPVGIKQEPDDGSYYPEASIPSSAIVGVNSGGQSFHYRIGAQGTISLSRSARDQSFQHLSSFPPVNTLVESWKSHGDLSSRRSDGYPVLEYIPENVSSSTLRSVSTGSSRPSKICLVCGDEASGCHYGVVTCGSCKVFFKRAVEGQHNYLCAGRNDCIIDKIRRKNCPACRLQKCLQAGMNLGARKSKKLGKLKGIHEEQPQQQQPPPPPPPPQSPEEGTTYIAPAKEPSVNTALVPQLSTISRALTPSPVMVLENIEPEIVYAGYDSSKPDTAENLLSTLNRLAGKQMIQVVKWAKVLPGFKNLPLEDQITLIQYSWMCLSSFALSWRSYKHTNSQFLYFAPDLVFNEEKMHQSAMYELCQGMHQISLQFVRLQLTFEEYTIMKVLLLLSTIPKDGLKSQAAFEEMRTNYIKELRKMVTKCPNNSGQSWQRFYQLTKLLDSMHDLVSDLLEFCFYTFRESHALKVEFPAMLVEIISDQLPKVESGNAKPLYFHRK
Procedure, shortened: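 GAL4 DNA-binding domain fused to receptor ligand-binding domain, one-hybrid format. LBD fusion and GAL4_UAS (5 copies, E1b minimal TATA) luciferase reporter plasmids, 50 ng/well each, transfected 16 h into COS-7 cells. Cells grown in phenol red-free DMEM with 10% charcoal/dextran-treated FBS. Compound exposure 20 h, then luciferase read on lysates. Mean of at least duplicate determinations.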

IC50 (Progesterone receptor [1]) [nM]	Compound	also measured
108	CCC1(c2cccs2)OCC(=O)Nc2ccc(-c3csc(C#N)c3)cc21 (stereo not given)	
15	CC1(C)OCC(=O)Nc2ccc(-c3cc(F)cc(Cl)c3)cc21	
59.2	CCC1(c2ccsc2)OCC(=O)Nc2ccc(-c3cc(F)cc(C#N)c3)cc21 (stereo not given)	
65.2	O=C1COC(c2cccs2)(c2cccs2)c2cc(-c3ccc(F)c(Cl)c3)ccc2N1	
34.1	N#Cc1cc(F)cc(-c2ccc3c(c2)C(c2ccco2)(C(F)(F)C(F)(F)F)OCC(=O)N3)c1 (stereo not given)	
138	CC(C)C1(c2cccs2)OCC(=O)Nc2ccc(-c3cc(F)cc(C#N)c3)cc21 (stereo not given)	
349	CCCC1(c2cccs2)OCC(=O)Nc2ccc(-c3ccc(F)c(Cl)c3)cc21 (stereo not given)	
78.2	CC(C)C1(c2cccs2)OCC(=S)Nc2ccc(-c3cc(F)cc(C#N)c3)cc21 (stereo not given)	
30	CC1(C)OCC(=O)Nc2ccc(-c3cc(F)cc(F)c3)cc21	
100	CCC1(c2cccs2)OCC(=O)Nc2ccc(-c3cc(F)cc(C#N)c3)cc21 (stereo not given)	
65.5	CC1(c2cccs2)OCC(=O)Nc2ccc(-c3ccc(F)c(Cl)c3)cc21 (stereo not given)	
14.9	CC1(C)OCC(=O)Nc2ccc(-c3cccc(F)c3)cc21	
1000	N#Cc1cc(F)cc(-c2ccc3c(c2)C(c2ccc(Cl)s2)(c2ccc(Cl)s2)OCC(=O)N3)c1	
366	CC(C)C1(c2cccs2)OCC(=O)Nc2ccc(-c3ccc(F)c(Cl)c3)cc21 (stereo not given)	
26.6	N#Cc1cc(F)cc(-c2ccc3c(c2)C(c2cccs2)(c2cccs2)OCC(=O)N3)c1	
34.6	CC1(C)OCC(=O)Nc2ccc(-c3cc(Cl)cc(C#N)c3)cc21	
208	CCC1(c2cccs2)OCC(=O)Nc2ccc(-c3ccc(F)c(Cl)c3)cc21 (stereo not given)	

More lines, now with the values behind:

Compound	IC50 (Progesterone receptor [1]) [nM]	also measured
CCC1(c2ccsc2)OCC(=O)Nc2ccc(-c3ccc(F)c(Cl)c3)cc21 (stereo not given)	117	
O=C1COC(c2ccc(Cl)s2)(c2ccc(Cl)s2)c2cc(-c3ccc(F)c(Cl)c3)ccc2N1	1000	
CC1(C)OCC(=O)Nc2ccc(-c3ccc(F)c(F)c3)cc21	29.3	
O=C1COC(c2ccco2)(C(F)(F)C(F)(F)F)c2cc(-c3ccc(F)c(Cl)c3)ccc2N1 (stereo not given)	82.4	
CC1(C)OCC(=S)Nc2ccc(-c3cc(F)cc(F)c3)cc21		EC50 (Progesterone receptor [2]; read-out: EC50): 35.8 nM
CC1=NCC(=O)Nc2ccc(-c3ccc(F)c(Cl)c3)cc21	677	
CC1(C)OC(=O)Nc2ccc(-c3cc(F)cc(C#N)c3)cc21		EC50 (Progesterone receptor [2]): 90 nM
CC1(C)OCC(=O)Nc2ccc(-c3ccc(F)c(Cl)c3)cc21	30.1	
CCC1(c2ccco2)OCC(=O)Nc2ccc(-c3ccc(F)c(Cl)c3)cc21 (stereo not given)	62.5	
CC1(C)OCC(=O)Nc2ccc(-c3ccccc3F)cc21	62.1	
CCC1(c2ccco2)OCC(=O)Nc2ccc(-c3coc(C#N)c3)cc21 (stereo not given)	29.9	
CC#C[C@]1(O)CC[C@H]2[C@@H]3CCC4=CC(=O)CCC4=C3[C@@H](c3ccc(N(C)C)cc3)C[C@@]21C		inhibition [3]: 96%
CC1(C)OCC(=O)Nc2ccc(-c3cccc(F)c3F)cc21	15.7	
CC1(C)OCC(=O)Nc2ccc(-c3cc(Cl)cc(Cl)c3)cc21	29.1	
O=C1COC(c2ccccc2)(c2ccccc2)c2cc(-c3ccc(F)c(Cl)c3)ccc2N1	88	
CN1CC(=O)Nc2ccc(-c3ccc(F)c(Cl)c3)cc2C1(C)C	105	
O=C1COC(c2ccco2)(c2ccco2)c2cc(-c3ccc(F)c(Cl)c3)ccc2N1	22.5	
CC1(C)OCC(=O)Nc2ccc(-c3ccc(F)cc3)cc21	100	
